Laboratory results as given in ChEMBL document CHEMBL3108713, “Identification of ML251, a Potent Inhibitor of T. brucei and T. cruzi Phosphofructokinase” (ACS Med Chem Lett, 2014).
Calls of active or inactive are those of the source. The rule behind the calls is not given here.

Experiments:
[1] = Aqueous kinetic solubility of the compound; format: physicochemical; details: buffer; read-out: Kinetic_solubility
[2] = Metabolic stability in mouse plasma assessed as compound remaining after 2 hrs; format: ADME, cell-free; details: read-out: Stability
[3] = Half life in rat liver microsomes; format: ADME
[4] = target: T1, ATP-dependent 6-phosphofructokinase (Trypanosoma cruzi, UniProt Q4E657); assay: Inhibition of Trypanosoma cruzi PFK
T1 sequence (Q4E657 whole entry): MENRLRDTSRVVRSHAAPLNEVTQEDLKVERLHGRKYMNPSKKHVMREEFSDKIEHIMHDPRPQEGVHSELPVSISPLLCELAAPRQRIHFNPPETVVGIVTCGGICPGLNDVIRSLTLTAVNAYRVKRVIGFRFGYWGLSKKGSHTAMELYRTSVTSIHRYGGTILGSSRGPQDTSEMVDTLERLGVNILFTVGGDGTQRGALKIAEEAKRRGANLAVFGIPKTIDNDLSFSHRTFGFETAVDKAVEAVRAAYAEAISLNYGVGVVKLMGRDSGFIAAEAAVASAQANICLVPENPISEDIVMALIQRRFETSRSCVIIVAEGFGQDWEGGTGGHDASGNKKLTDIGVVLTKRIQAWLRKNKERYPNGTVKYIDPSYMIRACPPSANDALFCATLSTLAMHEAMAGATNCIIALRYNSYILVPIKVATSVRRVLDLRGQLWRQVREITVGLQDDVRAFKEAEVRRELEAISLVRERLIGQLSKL

[5] = target: T2, ATP-dependent 6-phosphofructokinase (Trypanosoma brucei, UniProt O15648); assay: Mixed type inhibition Trypanosoma brucei PFK using ATP as substrate by Line-weaver Burk plot analysis
T2 sequence (O15648 whole entry): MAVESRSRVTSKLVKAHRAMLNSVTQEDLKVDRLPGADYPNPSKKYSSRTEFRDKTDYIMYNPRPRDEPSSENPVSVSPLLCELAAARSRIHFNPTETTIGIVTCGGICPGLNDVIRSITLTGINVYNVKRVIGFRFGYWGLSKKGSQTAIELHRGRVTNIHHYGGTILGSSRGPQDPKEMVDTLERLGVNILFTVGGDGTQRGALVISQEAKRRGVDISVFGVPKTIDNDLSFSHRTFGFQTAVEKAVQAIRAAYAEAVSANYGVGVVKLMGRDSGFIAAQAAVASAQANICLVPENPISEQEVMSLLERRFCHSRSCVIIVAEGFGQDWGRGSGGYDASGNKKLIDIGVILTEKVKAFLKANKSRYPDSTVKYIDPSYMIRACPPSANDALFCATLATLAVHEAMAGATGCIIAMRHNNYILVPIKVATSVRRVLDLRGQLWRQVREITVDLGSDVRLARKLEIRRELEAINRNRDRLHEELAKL
Outline: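 Coupled biochemical PFK assay titrating ATP at several inhibitor levels (0, 1.5, 12.5, 50, 100 nM), F6P held saturating at 2 mM; initial velocities analysed by Lineweaver–Burk transformation, Ki from secondary plots.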

[6] = target: T3, ATP-dependent 6-phosphofructokinase (Trypanosoma cruzi) (UniProt Q4E657); assay: Inhibition of Trypanosoma cruzi PFK at 57 uM
T3 sequence (whole entry): T1 sequence (Q4E657 whole entry)
Outline: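 PFK activity is measured by coupling ADP production to ADP-Glo luciferase luminescence at end point. Percent inhibition is recorded at 57 μM, the highest concentration of the dose series, with at least 3 separate experiments averaged.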

[7] = target: T2, ATP-dependent 6-phosphofructokinase; assay: Competitive inhibition Trypanosoma brucei PFK using fructose-6-phosphate as substrate by Line-weaver Burk plot analysis
Outline: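 Coupled biochemical PFK assay titrating F6P at several inhibitor levels (0, 1.5, 12.5, 50, 100 nM), ATP held saturating at 0.5 mM; initial velocities analysed by Lineweaver–Burk transformation, Ki from secondary plots.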

[8] = system: Trypanosoma brucei brucei; assay: Antitrypanosomal activity against Trypanosoma brucei brucei Lister 427 assessed as cell viability at 1.3 to 33.3 ug/ml after 72 hrs by alamar blue assay; format: functional, organism-based
[9] = Metabolic stability in human plasma assessed as compound remaining after 2 hrs; format: ADME, cell-free; details: read-out: Stability
[10] = Cytotoxicity against human MRC5 cells assessed as intracellular ATP content after 72 hrs by Cell titer-Glo luminiscent assay; format: cell-based
[11] = target: T4, ATP-dependent 6-phosphofructokinase (Trypanosoma brucei) (UniProt O15648); assay: Inhibition of Trypanosoma brucei PFK-mediated ADP production using ATP/fructose-6-phosphate as substrate at 57 uM by luciferase based luminescence assay
T4 sequence (whole entry): T2 sequence (O15648 whole entry)
Outline: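 Recombinant T. brucei PFK; ADP formed by the enzyme is converted to a luminescent signal by a modified luciferase ADP-Glo detection, read at end point.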

[12] = target: T5, ATP-dependent 6-phosphofructokinase, muscle type (Oryctolagus cuniculus) (UniProt P00511); assay: Inhibition of recombinant rabbit muscle PFK expressed in PFK-deficient Escherichia coli DF1020DE3 using ATP/fructose 6 phosphate as substrate at 1 uM; format: tissue-based; details: Muscle tissue
T5 sequence (whole entry): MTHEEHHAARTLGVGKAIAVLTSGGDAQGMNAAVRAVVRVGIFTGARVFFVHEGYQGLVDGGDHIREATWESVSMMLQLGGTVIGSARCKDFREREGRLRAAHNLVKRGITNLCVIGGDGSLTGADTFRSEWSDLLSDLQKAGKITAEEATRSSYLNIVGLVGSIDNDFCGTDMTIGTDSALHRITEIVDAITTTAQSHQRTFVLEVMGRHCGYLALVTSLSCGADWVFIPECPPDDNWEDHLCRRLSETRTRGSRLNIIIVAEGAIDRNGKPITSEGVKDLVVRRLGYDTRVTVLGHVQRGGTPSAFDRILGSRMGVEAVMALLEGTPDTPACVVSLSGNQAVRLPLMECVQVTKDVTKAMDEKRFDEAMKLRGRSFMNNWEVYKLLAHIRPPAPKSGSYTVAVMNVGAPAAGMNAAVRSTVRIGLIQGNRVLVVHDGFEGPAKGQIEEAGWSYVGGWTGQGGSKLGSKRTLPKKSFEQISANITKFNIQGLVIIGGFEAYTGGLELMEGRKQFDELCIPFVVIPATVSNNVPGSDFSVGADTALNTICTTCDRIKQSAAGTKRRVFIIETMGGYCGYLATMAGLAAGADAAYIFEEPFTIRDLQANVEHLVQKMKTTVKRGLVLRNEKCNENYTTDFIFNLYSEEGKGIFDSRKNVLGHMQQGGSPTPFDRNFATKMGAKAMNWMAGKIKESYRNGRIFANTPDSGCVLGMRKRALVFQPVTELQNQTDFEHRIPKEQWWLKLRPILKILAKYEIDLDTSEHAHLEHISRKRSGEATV

[13] = target: T2, ATP-dependent 6-phosphofructokinase; assay: Inhibition of Trypanosoma brucei PFK-mediated ADP production using ATP/fructose-6-phosphate as substrate by luciferase based luminescence assay
Outline: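 Recombinant enzyme; ADP formed by PFK detected with modified luciferase (ADP-Glo) luminescent end-point in 1536-well format.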

[14] = system: Trypanosoma brucei brucei; assay: Antitrypanosomal activity against Trypanosoma brucei brucei Lister 427 assessed as cell viability after 72 hrs by alamar blue assay; format: functional
[15] = Half life in human liver microsomes; format: ADME
[16] = Half life in mouse liver microsomes; format: ADME, Microsome

solubility kinetic [1] [µg/mL] | remaining at 2 h [2] [%] | half-life [3] [h] | IC50 [4] [nM] | Ki [5] [nM] | inhibition [6] [%] | Ki [7] [nM] | remaining at 2 h [9] [%] | inhibition [11] [%] | inhibition [12] | IC50 [13] [nM] | EC50 ([14]; Lister 427, 72 h, read-out: ED50 (the source's name)) [nM] | half-life [15] [h] | half-life [16] [h] | SMILES | Activity [8] | CC50 at 72 h [10] [nM] | Activity [14]
> 81 | > 95 | > 0.5 | 172 | 240 | > 80 | 52 | > 95 | > 80 | inactive | 15 | – | – | – | O=C(Cc1ccc(F)c(Cl)c1)Nc1ccc(S(=O)(=O)Nc2nncs2)cc1 | inactive | > 46000 | –
> 81 | > 95 | > 0.5 | 130 | – | > 80 | – | > 95 | > 80 | – | 370 | 16300 | 5.5 | 3.85 | O=C(Cc1ccc(Cl)c(Cl)c1)Nc1ccc(S(=O)(=O)Nc2ccon2)cc1 | – | > 46000 | Dose-dependent effect
